In ChEMBL document CHEMBL4177526, “Discovery and structure activity relationship of the first potent cryptosporidium FIKK kinase inhibitor” (Bioorg Med Chem, 2017):

Experiments:
[1] = biological target: Protein kinase C alpha type (Homo sapiens) (UniProt P17252); assay: Inhibition of human PKCalpha (1 to 672 residues) assessed as residual activity at 500 nM in presence of 33P-ATP by filter binding assay relative to control
[2] = biological target: Phosphorylase b kinase gamma catalytic chain, skeletal muscle/heart isoform (Homo sapiens) (UniProt Q16816); assay: Inhibition of human PHKgamma1 (2 to 297 residues) assessed as residual activity at 500 nM in presence of 33P-ATP by filter binding assay relative to control
[3] = Inhibition of Cryptosporidium parvum CDPK1 using PLARTLSVAGLPGKK peptide as substrate by NADH coupled LDH-PK ATPase assay
Outline: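 NADH-coupled LDH-PK ATPase read-out with 1.2 nM recombinant CpCDPK1, 0.25 mM ATP, 0.1 mM Syntide 2.0 peptide and 2 mM CaCl2. Inhibitors were made as 10 mM DMSO stocks and tested in 2-fold serial dilutions. IC50 is the average of triplicate experiments.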

[4] = tested on: Ribosomal protein S6 kinase beta-1 (Homo sapiens), P23443 [T412E]; assay: Inhibition of human S6K1 T412E mutant (1 to 421 residues) assessed as residual activity at 500 nM in presence of 33P-ATP by filter binding assay relative to control
[5] = biological target: Mitogen-activated protein kinase kinase kinase kinase 2 (Homo sapiens) (UniProt Q12851); assay: Inhibition of human GCK (2 to 812 residues) assessed as residual activity at 500 nM in presence of 33P-ATP by filter binding assay relative to control
[6] = biological target: MAP/microtubule affinity-regulating kinase 3 (Homo sapiens) (UniProt P27448); assay: Inhibition of human MARK3 (2 to 729 residues) assessed as residual activity at 500 nM in presence of 33P-ATP by filter binding assay relative to control
[7] = biological target: Aurora kinase A (Homo sapiens) (UniProt O14965); assay: Inhibition of human Aurora-A (2 to 403 residues) assessed as residual activity at 500 nM in presence of 33P-ATP by filter binding assay relative to control
[8] = tested on: Serine/threonine-protein kinase OSR1 (Homo sapiens), O95747 [T185E]; assay: Inhibition of human OSR1 T185E mutant (1 to 342 residues) assessed as residual activity at 500 nM in presence of 33P-ATP by scintillation counting method relative to control
[9] = biological target: MAP/microtubule affinity-regulating kinase 4 (Homo sapiens) (UniProt Q96L34); assay: Inhibition of human MARK4 (2 to 752 residues) assessed as residual activity at 500 nM in presence of 33P-ATP by filter binding assay relative to control
[10] = biological target: Ribosomal protein S6 kinase alpha-5 (Homo sapiens) (UniProt O75582); assay: Inhibition of human MSK1 (2 to 802 residues) assessed as residual activity at 500 nM in presence of 33P-ATP by filter binding assay relative to control
[11] = biological target: Mitogen-activated protein kinase 13 (Homo sapiens) (UniProt O15264); assay: Inhibition of human p38delta (1 to 365 residues) assessed as residual activity at 500 nM in presence of 33P-ATP by filter binding assay relative to control
[12] = biological target: Dual specificity mitogen-activated protein kinase kinase 2 (Homo sapiens) (UniProt P36507); assay: Inhibition of human MKK2 (2 to 400 residues) assessed as residual activity at 500 nM in presence of 33P-ATP by filter binding assay relative to control
[13] = biological target: MAP kinase-activated protein kinase 2 (Homo sapiens) (UniProt P49137); assay: Inhibition of human MAPKAPK2 (46 to 400 residues) assessed as residual activity at 500 nM in presence of 33P-ATP by filter binding assay relative to control
[14] = biological target: CDK9/cyclin T1 (Homo sapiens) (UniProt O60563+P50750); assay: Inhibition of human CDK9 (1 to 372 residues)/cyclinT1 (1 to 726 residues) assessed as residual activity at 500 nM in presence of 33P-ATP by filter binding assay relative to control; type: protein-complex assay
[15] = biological target: Serine/threonine-protein kinase PAK 4 (Homo sapiens) (UniProt O96013); assay: Inhibition of human PAK4 (2 to 591 residues) assessed as residual activity at 500 nM in presence of 33P-ATP by filter binding assay relative to control
[16] = biological target: Homeodomain-interacting protein kinase 3 (Homo sapiens) (UniProt Q9H422); assay: Inhibition of human HIPK3 (161 to 562 residues) assessed as residual activity at 500 nM in presence of 33P-ATP by filter binding assay relative to control
[17] = biological target: Ephrin type-A receptor 4 (Homo sapiens) (UniProt P54764); assay: Inhibition of human EPHA4 (570 to 986 residues) assessed as residual activity at 500 nM in presence of 33P-ATP by filter binding assay relative to control
[18] = biological target: CDK2/Cyclin A2 (Homo sapiens) (UniProt P24941+P20248); assay: Inhibition of human CDK2 (2 to 298 residues)/cyclinA2 (171 to 432 residues) assessed as residual activity at 500 nM in presence of 33P-ATP by filter binding assay relative to control; type: protein-complex assay
[19] = biological target: Serine/threonine-protein kinase MARK1 (Homo sapiens) (UniProt Q9P0L2); assay: Inhibition of human MARK1 (2 to 795 residues) assessed as residual activity at 500 nM in presence of 33P-ATP by filter binding assay relative to control
[20] = biological target: Serine/threonine-protein kinase SIK3 (Homo sapiens) (UniProt Q9Y2K2); assay: Inhibition of human SIK3 (2 to 1369 residues) assessed as residual activity at 500 nM in presence of 33P-ATP by filter binding assay relative to control
[21] = biological target: Dual specificity protein kinase CLK2 (Homo sapiens) (UniProt P49760); assay: Inhibition of human CLK2 (138 to 499 residues) assessed as residual activity at 500 nM in presence of 33P-ATP by filter binding assay relative to control
[22] = biological target: Receptor tyrosine-protein kinase erbB-4 (Homo sapiens) (UniProt Q15303); assay: Inhibition of human HER4 (706 to 991 residues) assessed as residual activity at 500 nM in presence of 33P-ATP by filter binding assay relative to control
[23] = biological target: Vascular endothelial growth factor receptor 2 (Homo sapiens) (UniProt P35968); assay: Inhibition of VEGFR2 (unknown origin) assessed as residual activity at 500 nM relative to control
[24] = biological target: Receptor-interacting serine/threonine-protein kinase 2 (Homo sapiens) (UniProt O43353); assay: Inhibition of human RIPK2 (2 to 311 residues) assessed as residual activity at 500 nM in presence of 33P-ATP by filter binding assay relative to control
[25] = biological target: Tyrosine-protein kinase Yes (Homo sapiens) (UniProt P07947); assay: Inhibition of human YES1 (1 to 543 residues) at 500 nM by filter binding assay relative to control

Chain of Ribosomal protein S6 kinase alpha-5 (Homo sapiens) (O75582 whole entry, looked up, the tested form may be a part): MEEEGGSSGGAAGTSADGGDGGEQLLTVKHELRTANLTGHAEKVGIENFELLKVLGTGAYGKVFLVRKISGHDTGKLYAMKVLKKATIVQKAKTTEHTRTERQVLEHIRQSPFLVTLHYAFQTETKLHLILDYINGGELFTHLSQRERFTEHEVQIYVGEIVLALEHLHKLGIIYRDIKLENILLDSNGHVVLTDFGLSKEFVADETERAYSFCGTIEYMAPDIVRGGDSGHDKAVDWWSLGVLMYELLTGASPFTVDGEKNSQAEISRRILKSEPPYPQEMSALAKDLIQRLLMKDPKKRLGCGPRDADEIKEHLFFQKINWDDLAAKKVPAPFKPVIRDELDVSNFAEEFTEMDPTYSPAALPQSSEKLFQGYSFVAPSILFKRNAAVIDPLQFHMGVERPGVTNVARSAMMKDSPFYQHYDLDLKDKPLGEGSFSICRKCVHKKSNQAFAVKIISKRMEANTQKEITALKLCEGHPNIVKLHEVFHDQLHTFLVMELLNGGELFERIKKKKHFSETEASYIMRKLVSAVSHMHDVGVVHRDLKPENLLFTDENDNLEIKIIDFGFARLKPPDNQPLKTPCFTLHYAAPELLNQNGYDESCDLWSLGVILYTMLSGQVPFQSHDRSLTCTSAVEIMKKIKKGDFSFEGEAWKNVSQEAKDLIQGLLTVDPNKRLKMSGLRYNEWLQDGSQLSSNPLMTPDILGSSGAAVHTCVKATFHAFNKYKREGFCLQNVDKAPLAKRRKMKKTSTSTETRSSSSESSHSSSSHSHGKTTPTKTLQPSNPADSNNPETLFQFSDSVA
Chain of Receptor-interacting serine/threonine-protein kinase 2 (Homo sapiens) (O43353 whole entry, the tested form may be a part): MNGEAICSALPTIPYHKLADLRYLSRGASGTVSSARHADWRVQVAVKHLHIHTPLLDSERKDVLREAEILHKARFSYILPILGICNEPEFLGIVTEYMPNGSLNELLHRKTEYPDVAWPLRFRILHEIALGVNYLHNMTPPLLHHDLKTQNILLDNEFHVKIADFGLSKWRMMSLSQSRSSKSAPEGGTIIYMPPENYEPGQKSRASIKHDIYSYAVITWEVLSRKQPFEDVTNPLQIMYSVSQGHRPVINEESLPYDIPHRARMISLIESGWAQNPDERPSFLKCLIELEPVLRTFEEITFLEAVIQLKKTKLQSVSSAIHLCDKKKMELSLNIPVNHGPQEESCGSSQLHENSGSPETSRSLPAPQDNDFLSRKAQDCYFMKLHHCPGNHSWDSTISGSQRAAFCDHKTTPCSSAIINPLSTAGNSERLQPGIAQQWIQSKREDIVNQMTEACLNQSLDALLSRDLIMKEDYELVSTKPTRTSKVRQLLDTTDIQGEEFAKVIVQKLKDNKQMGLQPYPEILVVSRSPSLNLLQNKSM
Chain of MAP/microtubule affinity-regulating kinase 3 (Homo sapiens) (P27448 whole entry, looked up, the tested form may be a part): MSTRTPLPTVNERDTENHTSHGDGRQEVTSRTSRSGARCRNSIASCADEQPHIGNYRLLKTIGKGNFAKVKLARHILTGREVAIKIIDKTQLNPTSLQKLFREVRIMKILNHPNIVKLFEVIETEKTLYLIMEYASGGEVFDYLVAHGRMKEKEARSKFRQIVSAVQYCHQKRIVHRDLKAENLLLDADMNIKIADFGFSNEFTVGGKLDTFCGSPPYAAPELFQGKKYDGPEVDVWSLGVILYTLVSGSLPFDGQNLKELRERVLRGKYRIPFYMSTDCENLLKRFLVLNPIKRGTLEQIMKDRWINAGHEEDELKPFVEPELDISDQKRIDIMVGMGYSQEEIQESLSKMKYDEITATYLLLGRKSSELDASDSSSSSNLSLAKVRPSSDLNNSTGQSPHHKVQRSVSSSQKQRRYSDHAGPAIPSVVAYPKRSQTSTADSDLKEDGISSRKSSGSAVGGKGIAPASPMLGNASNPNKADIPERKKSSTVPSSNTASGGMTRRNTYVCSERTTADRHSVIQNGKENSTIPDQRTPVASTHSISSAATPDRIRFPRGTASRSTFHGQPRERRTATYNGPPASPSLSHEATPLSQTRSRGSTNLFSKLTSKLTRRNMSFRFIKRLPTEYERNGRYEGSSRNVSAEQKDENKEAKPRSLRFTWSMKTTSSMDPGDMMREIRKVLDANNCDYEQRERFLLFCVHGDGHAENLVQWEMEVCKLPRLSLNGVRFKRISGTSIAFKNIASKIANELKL
Chain of Dual specificity mitogen-activated protein kinase kinase 2 (Homo sapiens) (P36507 whole entry, the tested form may be a part): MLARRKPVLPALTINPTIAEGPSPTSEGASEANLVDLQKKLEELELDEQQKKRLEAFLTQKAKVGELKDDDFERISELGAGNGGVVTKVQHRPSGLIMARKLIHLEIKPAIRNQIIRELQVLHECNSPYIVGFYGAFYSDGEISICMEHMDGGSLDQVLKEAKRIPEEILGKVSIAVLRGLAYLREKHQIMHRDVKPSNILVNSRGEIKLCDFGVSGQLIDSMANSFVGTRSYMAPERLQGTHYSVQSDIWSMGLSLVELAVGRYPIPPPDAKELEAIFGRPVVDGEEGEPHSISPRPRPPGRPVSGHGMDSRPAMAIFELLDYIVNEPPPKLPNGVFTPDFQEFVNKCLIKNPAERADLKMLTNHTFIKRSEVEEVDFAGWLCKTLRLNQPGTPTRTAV
Chain of Vascular endothelial growth factor receptor 2 (Homo sapiens) (P35968 whole entry, the tested form may be a part): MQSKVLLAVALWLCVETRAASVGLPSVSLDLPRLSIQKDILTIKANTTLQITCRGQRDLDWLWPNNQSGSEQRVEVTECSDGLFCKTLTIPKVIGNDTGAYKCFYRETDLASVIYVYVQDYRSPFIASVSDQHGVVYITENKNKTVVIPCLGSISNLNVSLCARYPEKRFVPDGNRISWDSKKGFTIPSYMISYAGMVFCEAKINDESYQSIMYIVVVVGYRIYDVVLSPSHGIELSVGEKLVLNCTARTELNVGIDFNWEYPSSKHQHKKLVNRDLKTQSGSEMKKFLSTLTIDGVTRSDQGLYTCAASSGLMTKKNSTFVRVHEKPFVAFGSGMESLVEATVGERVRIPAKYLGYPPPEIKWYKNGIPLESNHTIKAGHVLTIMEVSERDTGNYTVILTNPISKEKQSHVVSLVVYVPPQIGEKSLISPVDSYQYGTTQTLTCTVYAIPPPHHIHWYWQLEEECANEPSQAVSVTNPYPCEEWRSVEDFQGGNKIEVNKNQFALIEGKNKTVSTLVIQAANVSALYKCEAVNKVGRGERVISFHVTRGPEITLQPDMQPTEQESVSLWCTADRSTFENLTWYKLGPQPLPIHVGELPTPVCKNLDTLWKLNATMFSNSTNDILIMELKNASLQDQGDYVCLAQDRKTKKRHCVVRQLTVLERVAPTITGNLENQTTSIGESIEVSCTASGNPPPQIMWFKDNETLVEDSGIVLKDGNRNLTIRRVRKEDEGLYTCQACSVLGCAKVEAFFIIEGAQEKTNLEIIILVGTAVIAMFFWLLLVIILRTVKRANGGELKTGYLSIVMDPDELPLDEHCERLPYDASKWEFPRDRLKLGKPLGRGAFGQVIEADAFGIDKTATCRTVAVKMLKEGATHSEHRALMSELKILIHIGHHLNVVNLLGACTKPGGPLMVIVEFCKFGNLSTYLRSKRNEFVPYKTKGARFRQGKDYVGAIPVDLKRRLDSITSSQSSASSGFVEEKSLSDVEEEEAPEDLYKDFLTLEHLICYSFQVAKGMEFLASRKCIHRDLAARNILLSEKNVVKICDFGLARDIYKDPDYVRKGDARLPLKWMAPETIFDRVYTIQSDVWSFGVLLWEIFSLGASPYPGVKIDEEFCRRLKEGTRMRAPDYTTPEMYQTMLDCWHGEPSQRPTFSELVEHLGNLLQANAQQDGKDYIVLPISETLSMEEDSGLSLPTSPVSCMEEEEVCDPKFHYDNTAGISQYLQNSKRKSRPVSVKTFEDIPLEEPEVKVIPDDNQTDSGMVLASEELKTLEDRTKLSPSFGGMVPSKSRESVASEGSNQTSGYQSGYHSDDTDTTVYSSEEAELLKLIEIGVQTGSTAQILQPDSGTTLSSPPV
Chain of Phosphorylase b kinase gamma catalytic chain, skeletal muscle/heart isoform (Homo sapiens) (Q16816 whole entry, looked up, the tested form may be a part, canonical isoform): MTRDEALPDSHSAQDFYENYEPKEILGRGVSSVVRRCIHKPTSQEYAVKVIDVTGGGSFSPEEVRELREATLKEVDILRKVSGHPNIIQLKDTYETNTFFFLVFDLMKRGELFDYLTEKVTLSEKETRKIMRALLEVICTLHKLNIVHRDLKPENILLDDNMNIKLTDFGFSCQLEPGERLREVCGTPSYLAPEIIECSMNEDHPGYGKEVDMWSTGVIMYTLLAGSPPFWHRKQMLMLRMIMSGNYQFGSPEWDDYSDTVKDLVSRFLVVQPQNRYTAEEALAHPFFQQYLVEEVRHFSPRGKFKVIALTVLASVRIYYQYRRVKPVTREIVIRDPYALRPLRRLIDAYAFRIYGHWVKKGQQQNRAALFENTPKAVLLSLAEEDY

Compound Cc1cccc(-c2nc(N)sc2-c2ccc3ncccc3n2)c1 has an Activity [1] of 112%, an Activity [2] of 107% and an IC50 [3] of 190 nM. It also gave an Activity [4] of 136%, an Activity [5] of 133% and an Activity [6] of 121%. It also gave an Activity [7] of 120%, an Activity [8] of 119% and an Activity [9] of 116%. For the same compound, the Activity [10] was 115%, the Activity [11] was 113% and the Activity [12] was 112%. It also gave an Activity [13] of 108%, an Activity [14] of 106% and an Activity [15] of 106%. It also gave an Activity [16] of 104%, an Activity [17] of 104% and an Activity [18] of 104%. It also gave an Activity [19] of 91%, an Activity [20] of 86% and an Activity [21] of 76%. For the same compound, the Activity [22] was 60%, the Activity [23] was 41% and the Activity [24] was 30%. For the same compound, the inhibition [25] was 47%.
